According to paper PMC9052103 (RSC Advances, 2020):
pKd: −log10 of the molar value. Like-named read-outs stand apart in the source and are kept apart here.

Columns and labels:
S. aureus ATCC BAA-1720 = test: MIC, 96-well microtiter broth dilution; assay type: cell-based; conditions: Staphylococcus aureus, ATCCBAA1720|MRSA, read-out: MIC S. aureus ATCC BAA-1720
E. faecium ATCC 700221 = test: MIC, 96-well microtiter broth dilution; assay type: cell-based
[1] = test system: human renal tubular epithelial cells (HK-2); test: CCK-8 cytotoxicity assay; assay type: cell-based; conditions: Epithelial cell, 48 h, read-out: IC50 HK-2
Method in brief: (§1)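 Cells seeded at 5000 per well and allowed to adhere overnight at 37 °C, then exposed to test compound for 48 h. CCK-8 reagent added for a further 3 h, with absorbance read at 450 nm. Triplicates.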

S. aureus ATCC BAA-1747 = test: MIC, 96-well microtiter broth dilution; assay type: cell-based; conditions: Staphylococcus aureus, ATCCBAA1747|MRSA, read-out: MIC S. aureus ATCC BAA-1747
S. aureus ATCC 43300 = test: MIC, 96-well microtiter broth dilution; assay type: cell-based; conditions: Staphylococcus aureus, ATCC43300|MRSA, read-out: MIC S. aureus ATCC 43300
E. coli ATCC 25922 = test: MIC, 96-well microtiter broth dilution; assay type: cell-based; conditions: Escherichia coli, ATCC25922, read-out: MIC E. coli ATCC 25922
Z-ring in B. subtilis = test: Visualization of Z-ring; assay type: cell-based; conditions: 0.5 × MIC, 4 h
Method in brief: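 B. subtilis carrying IPTG-inducible GFP-FtsZ plasmid grown in LB with 30 μg mL−1 chloramphenicol at 37 °C with shaking; overnight culture diluted to 1% in LB with 40 μM IPTG plus test compound at 0.5 × MIC, 4 h at 37 °C. Cells fixed, resuspended in PBS, placed on 0.1% (w/v) poly-L-lysine-coated slides; imaged by confocal microscopy, 40× oil immersion.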

[2] = test system: E. faecium, S. epidermidis and E. coli; test: MIC, summary over E. faecium, S. epidermidis and E. coli; assay type: cell-based; conditions: read-out: MIC against E. faecium, S. epidermidis and E. coli
E. faecium ATCC 49624 = test: MIC, 96-well microtiter broth dilution; assay type: cell-based; conditions: Enterococcus faecium, ATCC49624, read-out: MIC E. faecium ATCC 49624
B. subtilis 168 = test: Bacterial morphology study; assay type: cell-based; conditions: 0.5 μg mL^−1 for 4 h; control group 5–10 μm
E. coli ATCC 8739 = test: MIC, 96-well microtiter broth dilution; assay type: cell-based; conditions: Escherichia coli, ATCC8739, read-out: MIC E. coli ATCC 8739
[3] = test system: mouse fibroblast cells (L929); test: CCK-8 cytotoxicity assay; assay type: cell-based; conditions: L929, 48 h, read-out: IC50 L929
Method in brief: as §1

SaFtsZ = SaFtsZ (Staphylococcus aureus, UniProt P0A031); test: SaFtsZ binding affinity assay; parameters: species or system S. aureus
Method in brief: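 Fluorescence titration at 25 °C in 50 mM Tris–HCl pH 7.4, 50 mM KCl, 2 mM magnesium acetate. Test compound at 3.51 or 3.68 μM titrated with SaFtsZ in 0.4 μM steps (0.4–6.4 μM), equilibrating 2 min per step. Excitation 493 nm, emission 500–700 nm, buffer-titration background subtracted. Kd obtained by nonlinear fit to an independent-site model.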

S. aureus ATCC BAA-41 = test: MIC, 96-well microtiter broth dilution; assay type: cell-based; conditions: Staphylococcus aureus, ATCCBAA41|MRSA, read-out: MIC S. aureus ATCC BAA-41
S. aureus FtsZ = target: T1, S. aureus FtsZ (Staphylococcus aureus, UniProt P0A031); test: Light-scattering assay of FtsZ polymerization; assay type: biochemical
T1 sequence (P0A031 1-390): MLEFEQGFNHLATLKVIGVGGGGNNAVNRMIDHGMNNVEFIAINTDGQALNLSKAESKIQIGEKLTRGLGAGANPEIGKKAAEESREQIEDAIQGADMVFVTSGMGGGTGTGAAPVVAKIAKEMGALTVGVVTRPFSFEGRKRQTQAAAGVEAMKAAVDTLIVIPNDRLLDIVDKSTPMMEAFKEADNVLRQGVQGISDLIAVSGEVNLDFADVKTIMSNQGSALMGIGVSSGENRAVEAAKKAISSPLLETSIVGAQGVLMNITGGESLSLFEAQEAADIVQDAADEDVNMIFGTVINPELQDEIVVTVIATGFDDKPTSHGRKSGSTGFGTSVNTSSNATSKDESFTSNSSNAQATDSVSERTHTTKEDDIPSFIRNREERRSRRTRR
Method in brief: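 S. aureus FtsZ (4 μM) in 50 mM MOPS pH 6.5, preincubated 10 min at 25 °C with 1% DMSO vehicle or test compound. Baseline set after adding 50 mM KCl and 10 mM MgCl2. After 10 min, 1 mM GTP added. 90° light scattering (excitation/emission 600 nm) followed for 25 min, with blank background subtracted. Rate and extent of polymerization calculated. Triplicates.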

S. aureus ATCC 29213 [4] = test: MIC, 96-well microtiter broth dilution; assay type: cell-based; conditions: Staphylococcus aureus
S. aureus FtsZ (SaFtsZ) = S. aureus FtsZ (SaFtsZ) (Staphylococcus aureus, UniProt P0A031); test: GTPase activity assay; assay type: biochemical
Method in brief: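 Phosphate-release kit assay: S. aureus FtsZ (7.3 μM) in assay buffer with 1% DMSO vehicle or varied concentrations of test compound. Reaction started with 200 μM GTP and run 30 min at room temperature. Colour reagent added for another 30 min to stop the reaction, and inorganic phosphate read at 620 nm. Triplicates.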

[5] = test system: S. epidermidis ATCC 12228; test: MIC, 96-well microtiter broth dilution; assay type: cell-based; conditions: Staphylococcus epidermidis, ATCC12228, read-out: MIC S. epidermidis ATCC 12228
[6] = test system: drug-resistant K. pneumoniae, A. baumannii, P. aeruginosa and E. cloacae
E. faecalis ATCC 29212 = test: MIC, 96-well microtiter broth dilution; assay type: cell-based; conditions: Enterococcus faecalis, ATCC29212, read-out: MIC E. faecalis ATCC 29212
S. aureus ATCC 29213 [7] = test: In vitro drug resistance development, serial passage; assay type: cell-based
Method in brief: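 Serial passage against S. aureus ATCC 29213: culture from the 0.5 × MIC well of the prior MIC plate diluted to 5 × 10^5 CFU mL−1 and exposed to a range of test compound concentrations. MIC read after 24 h at 37 °C. Cycle repeated 35 times. Ciprofloxacin, vancomycin and rifampin passaged in parallel.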

[8] = test system: human bronchial epithelium cells (16HBE); test: CCK-8 cytotoxicity assay; assay type: cell-based; conditions: 48 h, read-out: IC50 16HBE
Method in brief: as §1

MRSA strains = test: MIC, summary over MRSA strains; assay type: cell-based, S. aureus; conditions: Staphylococcus aureus, read-out: MIC against MRSA

Cc1cc(/C=C2\Sc3ccccc3N2CCCN2CCC(C)CC2)c2ccccc2[n+]1C.[I-] [Compound 4a4, (Z)-1,2-Dimethyl-4-((3-(3-(4-methylpiperidin-1-yl)propyl)benzo[d]thiazol-2(3H)-ylidene)methyl)quinolin-1-ium iodide]
MIC (S. aureus ATCC BAA-1720): 2 µg/mL
MIC (E. faecium ATCC 700221; Enterococcus faecium, ATCC700221): 2 µg/mL
MIC (E. faecium ATCC 700221; read-out: MIC against VRE): 2 to 16 µg/mL
IC50 [1]: 26 µg/mL
MIC (S. aureus ATCC BAA-1747): 2 µg/mL
MIC (S. aureus ATCC 43300): 2 µg/mL
MIC (E. coli ATCC 25922): 0.5 µg/mL
Effect on Z-ring formation (GFP-FtsZ localization) (Z-ring in B. subtilis): promoted the mislocalization of the FtsZ protein
MIC [2]: 0.5 to 2 µg/mL
MIC (E. faecium ATCC 49624): 1 µg/mL
Cell length of B. subtilis 168 (B. subtilis 168): > 10 μm
MIC (E. coli ATCC 8739): 1 µg/mL
IC50 [3]: 12.6 µg/mL
pKd (SaFtsZ): 6.90
MIC (S. aureus ATCC BAA-41): 1 µg/mL
Effect on FtsZ polymerization at a concentration gradient (S. aureus FtsZ; 0.125–0.5 μg mL^−1): enhance FtsZ polymerization in a dose-dependent manner
Light scattering signal compared to control (FtsZ polymerization) (S. aureus FtsZ; same concentration, 0.125 μg mL^−1): significant increase in light scattering signal
MIC (S. aureus ATCC 29213 [4]; ATCC29213): 1 µg/mL
MIC (S. aureus ATCC 29213 [4]; ATCC29213, read-out: MIC S. aureus ATCC 29213): 1 µg/mL
MIC (S. aureus ATCC 29213 [4]; ATCC29213, read-out: S. aureus ATCC 29213 (MIC)): 1 µg/mL
Effect on GTPase activity of SaFtsZ (S. aureus FtsZ (SaFtsZ)): did not show any effect
MIC [5]: 0.5 µg/mL
Antibacterial activity against drug-resistant K. pneumoniae, A. baumannii, P. aeruginosa and E. cloacae [6]: moderate antibacterial activity
MIC (E. faecalis ATCC 29212): 2 µg/mL
Increase of MIC after 35 passages (S. aureus ATCC 29213 [7]): 16 fold
IC50 [8]: 14.3 µg/mL
MIC (MRSA strains): 1 to 8 µg/mL
